esBAF inh: blocks esBAF chromatin remodeling in mouse ES cells | hit rate 2% among 350,000 | reporter increase, % at 12.5 µM | Bmi1-luciferase knock-in reporter, 24 h; 100% = twice the neutral-well signal | AID 602393; in the data active means activation above about 40%; inconclusive means no clear call, values can overlap the other calls;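 further: 0% = median of the plate's neutral control wells and 100% = double that signal; a rise in the Bmi1 reporter signal indicates esBAF inhibition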
Cneo AK release: causes C. neoformans cell lysis; adenylate kinase release luminescence, 4 h; normalised: neutral wells 0, clomiphene wells 100; lysis activity, % at 15 µM; hit rate 0.2% among 360,000; AID 651654;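 active means mean lysis activity across replicates of at least 80%, whatever share of replicates individually reach that level; inactive means mean lysis activity below 80%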
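Material: C. neoformans cells; Schedule: 4 h static compound exposure, 37 °C, read 1 h post-reagent; Measured by: adenylate kinase release luminescence; Read-out: signal increase indicating cell lysis; Controls: Clomiphene as positive lysis control.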
MITF act: activators of MITF-driven TRPM1 promoter activity in SK-MEL-5 cells | hit rate 0.75% among 300,000 | activation, % at 12.5 µM | SK-MEL-5 TRPM1-promoter luciferase, 24 h; % of positive control, neutral wells = 0;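 active means mean activation of at least 80% with every replicate also reaching 80%; inconclusive means mean reaches 80% but some replicate falls short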;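 further: 0% = neutral control wells and 100% = parthenolide positive control wells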
Wnt bcat act: Wnt/beta-catenin pathway activation | Wnt/beta-catenin reporter cell assay, activator, plate reader | activation, % at 9.35 µM | hit rate 1.2% among 300,000 | AID 743398; in the data active means activation above about 30%, passing the limit was not always enough; inconclusive means no clear call, values can overlap the other calls;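 further: 0% = neutral control wells and 100% = positive control wells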
Env fusion inh: blocks HIV Env-driven cell-cell fusion; HeLa-JRFL Env/CEM21 cell fusion, luciferase; inhibition, % at 12.3 µM; hit rate 1.1% among 360,000;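 active means mean replicate inhibition score of at least 50 and every replicate individually at or above 50; inconclusive means only one of the two criteria met; inactive means mean below 50 and not all replicates reaching 50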;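 further: 0% = plate neutral controls and 100% = maraviroc near 300 nM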
ERAP1 HTS inh: inhibitors of human ERAP1 aminopeptidase | hit rate 0.15% among 340,000 | inhibition, % at 10.7 µM | recombinant ERAP1, Leu-AMC fluorescence, 60 min | Q9NZ08 | AID 652197;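 active means mean replicate inhibition of at least 30%, or all replicates individually reaching that 30% level; inactive means mean below 30% and not every replicate reaching it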;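 further: 0% = neutral control wells and 100% = L-leucinethiol positive control wells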
Target sequence (Q9NZ08 whole entry, looked up): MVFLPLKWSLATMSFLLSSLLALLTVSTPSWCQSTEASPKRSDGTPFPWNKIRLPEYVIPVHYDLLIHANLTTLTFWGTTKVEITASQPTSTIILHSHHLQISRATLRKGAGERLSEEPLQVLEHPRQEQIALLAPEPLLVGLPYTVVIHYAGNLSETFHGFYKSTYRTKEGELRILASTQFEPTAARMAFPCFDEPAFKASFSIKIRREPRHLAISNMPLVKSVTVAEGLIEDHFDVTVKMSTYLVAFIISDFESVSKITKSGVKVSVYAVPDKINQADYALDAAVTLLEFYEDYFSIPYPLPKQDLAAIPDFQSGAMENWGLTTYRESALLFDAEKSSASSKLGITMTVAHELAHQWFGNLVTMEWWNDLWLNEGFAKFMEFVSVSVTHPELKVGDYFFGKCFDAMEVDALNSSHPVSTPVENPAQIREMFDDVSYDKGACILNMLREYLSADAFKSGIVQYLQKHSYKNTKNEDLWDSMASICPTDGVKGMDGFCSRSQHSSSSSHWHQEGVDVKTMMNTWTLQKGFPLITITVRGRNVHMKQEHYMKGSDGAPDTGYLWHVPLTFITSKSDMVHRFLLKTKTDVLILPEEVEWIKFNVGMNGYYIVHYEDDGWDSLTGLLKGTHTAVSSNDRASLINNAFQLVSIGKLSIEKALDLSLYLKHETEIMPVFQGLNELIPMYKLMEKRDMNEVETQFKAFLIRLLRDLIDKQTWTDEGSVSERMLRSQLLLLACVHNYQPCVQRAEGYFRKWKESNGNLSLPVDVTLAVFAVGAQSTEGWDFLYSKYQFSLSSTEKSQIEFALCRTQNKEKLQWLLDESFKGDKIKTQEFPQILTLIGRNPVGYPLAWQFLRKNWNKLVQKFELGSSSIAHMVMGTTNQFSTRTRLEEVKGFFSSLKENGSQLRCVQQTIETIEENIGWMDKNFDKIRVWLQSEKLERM
Active calls of the source: *; ? = inconclusive; · = not tested or not shown; [ ] = another dose, or the depositor's remark. Sampled rows, rich in hits. Any-hit rate of the full collection: about 3.5%.

SMILES | esBAF inh | Cneo AK release | MITF act | Wnt bcat act | Env fusion inh | ERAP1 HTS inh
CN(C)C(=O)c1ccc(-c2cc3onc(-c4ccccc4)c3c(=O)n2C)cc1 | 55* | -1 | 69 | 41* | 42 | 1
CC(C)C#Cc1cnc2c(c1)C(=O)N([C@@H](C)CO)C[C@H](C)[C@H](CN(C)C(=O)Nc1cc(F)ccc1F)O2 | -3 | -13 | · | · | 3[16.7 µM] | 2
CN(C)Cc1cn(CC[C@@H]2CC[C@H](NC(=O)Nc3ccc4c(c3)OCO4)[C@@H](CO)O2)nn1 | 4 | 5 | · | · | -9[16.7 µM] | 0
O=C(C[C@H]1CC[C@@H]2[C@H](COC[C@H](O)CN2S(=O)(=O)c2ccc(F)cc2)O1)NCc1ccc(Cl)c(Cl)c1 | 0 | 1 | · | · | · | 0
CCCNC(=O)C[C@H]1CC[C@@H]2[C@H](COC[C@@H](O)CN2C(=O)CC)O1 | 4 | 0 | · | · | · | -3
CCn1ccc(C(=O)Nc2ccc(Cl)cn2)n1 | 48* | 0 | · | 32* | · | -3
COc1ccc(CN(C)C[C@H]2Oc3ccc(NC(=O)Cc4cn(C)c5ccccc45)cc3C(=O)N([C@@H](C)CO)C[C@@H]2C)cc1 | 1 | -5 | · | · | 17[16.7 µM] | -1
Cc1cc(C)n(-c2ccc(C(=O)Nc3cccc(S(=O)(=O)N(C)C)c3)cc2)n1 | · | · | -11 | -6 | 27 | 2
C[C@H]1CN([C@@H](C)CO)C(=O)c2c(c3ccccc3n2C)-c2ccccc2CO[C@H]1CN(C)Cc1cccc(F)c1 | -7 | 1 | · | -2 | 67* | ·
CN(Cc1ccc(Cl)cc1Cl)C(=O)c1cccc(S(=O)(=O)N2CCN(c3ccccc3)CC2)c1 | -13 | 1 | -32 | 0 | 90* | 1
Clc1cccc(Cl)c1C1=NOC(c2nnc(-c3ccccc3)o2)C1 (centres undefined) | 50* | -6 | 70 | 15 | 1 | 2
CC(/C=N/NC(=O)CSc1nc(C)cc(C)n1)=C\c1ccccc1 | · | 2 | 15 | · | 12 | ·
Cc1ccc(S(=O)(=O)N(C)C[C@@H]2OCc3ccccc3-c3c(n(C)c4ccccc34)C(=O)N([C@@H](C)CO)C[C@H]2C)cc1 | -5 | 4 | · | · | · | 0
Cc1noc(C)c1NC(=O)Nc1cccc2c1O[C@H](CN(C)Cc1ccc(Oc3ccccc3)cc1)[C@H](C)CN([C@H](C)CO)C2=O | -2 | 2 | · | · | 5[16.7 µM] | -2
CC1(C(=O)Nc2ccc(Cl)c(Cl)c2)CCN1Cc1ccccc1OC(F)F (centres undefined) | -9 | 0 | · | -3 | 14 | -3
CC(C)(C)c1ccc(-c2cc(-c3ccccc3O)[nH]n2)cc1 | -32 | -12 | -4 | -2 | -349 | 2
O=C(CCl)Oc1ccc2occ(C(=O)c3cccs3)c2c1 | 93* | 0 | 44 | · | · | ·
COc1ccc(CN2CC3(CN(C(=O)Nc4cccc(F)c4)C3)c3c([nH]c4cc(OC)ccc34)[C@H]2CO)cc1 | · | · | · | · | -22[16.7 µM] | ·
CO[C@@H]1CN(C)C(=O)c2cc(NS(=O)(=O)c3ccc(Oc4ccccc4)cc3)ccc2OC[C@@H](C)NC[C@@H]1C | -8 | -1 | · | · | -31[16.7 µM] | -5
O=C(NCc1ccccc1)c1cccc(COc2ccccc2Cl)c1 | 45* | 0 | 41 | -1 | -172 | 2
O=C(NC1CCCCCCC1)c1ccc(F)cc1 | -4 | -1 | 59 | 29 | -39 | 0
O=C(C[C@H]1CC[C@@H]2[C@H](COC[C@@H](O)CN2S(=O)(=O)c2ccccc2)O1)Nc1ccccc1 | -1 | -1 | · | · | · | -3
c1ccc(-n2ncc3c(NCCN4CCCCC4)ncnc32)cc1 | 12 | -1 | 11 | · | · | ·
O=C(CCCc1nc(-c2ccccc2)no1)Nc1cccnc1 | -3 | 2 | 9 | 3 | -89 | ·
COc1ccccc1N1CCN(/N=C\c2ccc(C)o2)CC1 | · | 26 | 54 | 42* | -91 | ·
SMILES | esBAF inh | Cneo AK release | MITF act | Wnt bcat act | Env fusion inh | ERAP1 HTS inh
Oc1ccc(-c2nc(-c3ccc(F)cc3)c(-c3ccncc3)[nH]2)cc1 | -2 | -2 | 2 | -2 | 57* | 0
O=C1NC(=Nc2ccccc2)S/C1=C/c1cccs1 | · | · | 48 | 51* | -38 | 2
C[C@H]1CCCCO[C@@H](CN(C)Cc2ccc(C(F)(F)F)cc2)[C@@H](C)CN([C@@H](C)CO)C(=O)c2cc(NC(=O)Cc3ccccc3)ccc2O1 | 0 | 5 | · | · | 75*[16.7 µM] | ·
CN(C)/C=C/C(=O)c1cnc(-c2ccccc2)s1 | 56* | 0 | 74 | 5 | -12 | 8
C[C@@H]1CN([C@@H](C)CO)S(=O)(=O)c2ccc(C#Cc3ccccn3)cc2O[C@H]1CN(C)Cc1ccccc1 | 4 | 101* | · | · | 7[16.7 µM] | 0
Cc1ccccc1S(=O)(=O)N1CC(=O)N2[C@H](C1)[C@H](c1ccc(C#CCN(C)C)cc1)[C@@H]2CO | · | · | · | · | · | 2
Cc1ccc2cc(CN(CC3CCCO3)C(=O)Nc3ccccc3F)c3nnnn3c2c1 (centres undefined) | 45* | · | 29 | 2 | -9 | 3
COc1cccc(S(=O)(=O)N(C)C[C@H]2OCc3ccccc3-c3ccccc3C(=O)N([C@H](C)CO)C[C@H]2C)c1 | 4 | 0 | · | · | -11[16.7 µM] | -4
CN=C1S/C(=C\c2ccc(N3CCOCC3)c(F)c2)C(=O)N1C | 71* | -1 | · | 2 | -30 | ·
CCc1ccc(Nc2ncc3c(n2)CC(C)CC3=O)cc1 (centres undefined) | · | · | 107* | 17 | -32 | -2
Cc1ccc(-c2nn(-c3ccccc3)cc2/C=N/NC(=O)c2ccc(Br)o2)cc1 | 64* | 0 | 56 | · | · | ·
Cc1cccc(-c2ccc([C@H]3[C@@H](CO)N4CCCCN(C(=O)NC(C)C)C[C@H]34)cc2)c1 | 3 | -1 | · | · | · | -1
O=C(CCNc1ccccc1)c1ccc2c(c1)OCO2 | 92* | -14 | · | 48* | -195 | ·
O=C(Nc1ccc2c(c1)CCC2)c1ccccc1F | · | · | 34 | 30* | -202 | ·
Cc1[nH]c2ccccc2c1/C=N\NC(=O)c1ccccc1Cl | 0 | 0 | · | -6 | 70* | 2
CC(=O)c1sc(NC(=O)C2COc3ccccc3O2)nc1C (centres undefined) | -51 | -5 | · | 36* | 21 | -6
C[C@@H]1CN([C@@H](C)CO)C(=O)c2cc(C#CC3(O)CCCC3)cnc2O[C@@H]1CN(C)C(=O)CC1CC1 | -1 | -1 | · | · | -15[16.7 µM] | -7
Cc1ccc(C(=O)O)cc1NC(=S)NC(=O)c1ccc(-c2ccccc2)cc1 | 62* | -12 | 18 | 11 | -83 | 4
Nc1nonc1C(=O)N/N=C\c1cc2c(cc1Cl)OCO2 | 17 | 4 | -2 | 0 | -3 | 1
COc1ccc2sc(NC(=O)NC(=O)c3c(Cl)cccc3Cl)nc2c1 | · | · | · | 2 | -4 | -4
Cc1sc2c(c1C)C(=O)NC(c1ccccc1F)N2 (centres undefined) | · | · | 33 | 32* | -5 | 4
COc1ccc(C(=O)N/C(=C/c2cccs2)c2nc3ccccc3[nH]2)cc1OC | · | · | 7 | · | -15 | -4
C[C@@H]1CCCCO[C@@H](CN(C)Cc2ccccc2)[C@@H](C)CN([C@@H](C)CO)C(=O)c2cc(NC(=O)Nc3cccc4ccccc34)ccc2O1 | -11 | 5 | · | · | -47[16.7 µM] | 0

Source: PubChem
